Measured values published in ChEMBL document CHEMBL1144251, “IKCa-channel blockers. Part 2: discovery of cyclohexadienes” (Bioorg Med Chem Lett, 2005).

Test: Inhibitory concentration against rat Calcium-activated potassium channel (IKca)
Summary of the method: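 IC50 taken as the mean of at least two separate experiments, each run in triplicate.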
An IC50 of 400 nM was found for `CNC1=C(C(=O)OC)C(c2cccc(Cl)c2Cl)C2=C(COC2=O)C1` (stereo not given) in this work.
An IC50 of over 1000 nM was found for `COC(=O)C1=C(C)CC(C)=C(C(=O)OC)C1C1CCCCC1` in this work.
An IC50 of over 1000 nM was found for `COC(=O)C1=C(C)CC(C)=C(C(=O)O)C1c1ccc(Cl)c(C(F)(F)F)c1` (stereo not given) in this work.
An IC50 of 200 nM was found for `CCO/C(O)=C1/C(=O)CC2=C(C(=O)OC2)C1c1ccccc1Cl` (stereo not given) in this work.
An IC50 of 20 nM was found for `CNC1=C(C(=O)OC)C(c2ccc([N+](=O)[O-])cc2)C(C(=O)OC)=C(C)C1` (stereo not given) in this work.
An IC50 of 1.5 nM was found for `COC(=O)C1=C(C)CC(C)=C(C(=O)OC)C1c1ccc(Cl)c(C(F)(F)F)c1` in this work.
An IC50 of 25 nM was found for `CNC1=C(C(=O)OC)C(c2cccc([N+](=O)[O-])c2)C(C(=O)OC)=C(C)C1` (stereo not given) in this work.
An IC50 of 8 nM was found for `COC(=O)C1=C(C)CC2=C(C(=O)OC2)C1c1ccc(Cl)c(C(F)(F)F)c1` (stereo not given) in this work.
An IC50 of 200 nM was found for `CNC1=C(C(=O)OC)C(c2cccc([N+](=O)[O-])c2)C2=C(COC2=O)C1` (stereo not given) in this work.
An IC50 of 100 nM was found for `COC(=O)C1=C(C)CC(C)=C(C(=O)OC)C1c1cc(Cl)cc(Cl)c1` in this work.
An IC50 of over 1000 nM was found for `COC(=O)C1=C(C)CC(C)=C(C(=O)OC(C)(C)C)C1c1ccc(Cl)c(C(F)(F)F)c1` (stereo not given) in this work.
An IC50 of 30 nM was found for `COC(=O)C1=C(C)CC(C)=C(C(N)=O)C1c1ccc(Cl)c(C(F)(F)F)c1` (stereo not given) in this work.
An IC50 of 200 nM was found for `CNC1=C(C(=O)OC)C(c2ccc(C(F)(F)F)cc2)C(C(=O)OC)=C(C)C1` (stereo not given) in this work.
An IC50 of 40 nM was found for `CCO/C(O)=C1/C(=O)CC2=C(C(=O)OC2)C1c1ccc(Cl)c(C(F)(F)F)c1` (stereo not given) in this work.
An IC50 of over 1000 nM was found for `COC(=O)C1=C(C)CC(C)=C(C(=O)OC)C1c1cccnc1` in this work.
